Experimental data reported in ChEMBL document CHEMBL1681751, “Synthesis and biological evaluation of imidazolo[2,1-b]benzothiazole derivatives, as potential p53 inhibitors” (Bioorg Med Chem, 2011).
Active and inactive are the calls of the source. The calls are words filed in the database; no cut-off is given here.

How the values were obtained:
IGROV-1 [1] = test: Antiproliferative activity against human IGROV1 cells after 72 hrs by cell counter; assay type: functional, cell-based
In short: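 Log-phase cells seeded in duplicate; for the paclitaxel combination, cells got compound 2 h before the antimicrotubule agent. Final DMSO at most 0.5%. After treatment, adherent cells were trypsinized and counted with a cell counter. IC50 is the concentration giving 50% fewer cells than untreated control.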

IGROV-1 [2] = test: Induction of apoptosis in human IGROV1 cells at 5 uM after 72 hrs by TUNEL assay; assay type: functional
In short: (§1)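 IGROV-1 cells were exposed for 72 h; in the combination they were pretreated 2 h with compound before paclitaxel. Cells were fixed in 4% paraformaldehyde for 60 min at room temperature and washed. TUNEL labelling with fluorescein was read by flow cytometry as % TUNEL-positive cells, with at least three independent experiments.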

IGROV-1 [3] = test: Reduction of paclitaxel-induced p21 expression in human IGROV1 cells at 5 uM after 24 hrs by Western blot analysis; assay type: functional, cell-based
In short: (§2)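 IGROV-1 cells were treated 24 h with paclitaxel 0.12 µM, compound, or both, then lysed. p53 and p21waf1 were detected by Western blot.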

IGROV-1 [4] = test: Reduction of paclitaxel-induced p21 expression in human IGROV1 cells at 0.12 uM after 24 hrs by Western blot analysis; assay type: functional, cell-based; in short: as §2
IGROV-1 [5] = test: Reduction of paclitaxel-induced p21 expression in human IGROV1 cells at 10 uM after 24 hrs by Western blot analysis; assay type: functional, cell-based; in short: as §2
IGROV-1 [6] = test: Reduction of paclitaxel-induced p21 expression in human IGROV1 cells at 0.3 uM after 24 hrs by Western blot analysis; assay type: functional, cell-based; in short: as §2
U2OS = test: Antitumor activity against human U2OS cells xenografted in athymic Swiss nude mouse at 24 mg/kg, iv administered every 4 days relative to paclitaxel; assay type: functional, organism-based; parameters: dose 24 mg/kg
In short: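 U2OS osteosarcoma tumors were grown sc in female athymic Swiss nude mice from 10^7 cells/mouse and kept by serial fragment passage. Dosing was iv every four days for 4 administrations, alone or combined with paclitaxel, starting at about 80 mm3. Controls received solvent. Tumor growth and complete regressions were followed.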

IGROV-1 [7] = test: Induction of apoptosis in human IGROV1 cells at 0.12 uM after 72 hrs by TUNEL assay; assay type: functional; in short: as §1
Mus musculus [8] = test: Toxicity in athymic Swiss nude mouse assessed as body weight loss at 9 mg/kg, iv every 4 days for 4 administration; assay type: organism-based; parameters: dose 9 mg/kg, route intravenous; conditions: in vivo, 96 h
In short: (§3)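 Female athymic Swiss nude mice with sc IGROV-1 xenografts were dosed iv every four days for 4 administrations (q4dx4), 4 mice per group. Toxicity was scored as % body weight loss from drug treatment, with lethal toxicity counted per group.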

Mus musculus [9] = test: Toxicity in athymic Swiss nude mouse assessed as lethal toxicity at 18 mg/kg, iv every 4 days for 4 administration; assay type: organism-based; parameters: dose 18 mg/kg, route intravenous; conditions: in vivo, 96 h
In short: (§4)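 Female athymic Swiss nude mice bearing sc IGROV-1 human ovarian carcinoma xenografts (10^7 exponentially growing cells/mouse into right flank; lines kept by serial sc fragment passage). Dosed iv every four days for 4 administrations (q4dx4), starting when tumors were measurable (around 80 mg). Lethal toxicity scored as animals dying per group (4 mice/group).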

IGROV-1 [10] = test: Antitumor activity against human IGROV1 cells xenografted in athymic Swiss nude mouse assessed as tumor volume inhibition at 9 mg/kg, iv every 4 days for 4 administration; assay type: functional; parameters: scale not given: the % may be the effect or the level left
In short: (§5)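 Female athymic Swiss nude mice received IGROV-1 tumors sc in the right flank (10^7 cells/mouse), then maintained by serial sc passage of about 3x3x3 mm fragments. Dosing was iv, q4dx4, starting when tumors were about 80 mg. Read-out was % tumor volume inhibition, treated vs control, 4 mice per group, Student's t-test vs control.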

Mus musculus [11] = test: Toxicity in athymic Swiss nude mouse assessed as lethal toxicity at 9 mg/kg, iv every 4 days for 4 administration; assay type: organism-based; parameters: dose 9 mg/kg, route intravenous; conditions: in vivo, 96 h; in short: as §4
IGROV-1 [12] = test: Antitumor activity against human IGROV1 cells xenografted in athymic Swiss nude mouse assessed as tumor volume inhibition at 18 mg/kg, iv every 4 days for 4 administration; assay type: functional; parameters: scale not given: the % may be the effect or the level left; in short: as §5
Mus musculus [13] = test: Toxicity in athymic Swiss nude mouse assessed as body weight loss at 18 mg/kg, iv every 4 days for 4 administration; assay type: organism-based; parameters: dose 18 mg/kg, route intravenous; conditions: in vivo, 96 h; in short: as §3
IGROV-1 [14] = test: Antitumor activity against human IGROV1 cells xenografted in athymic Swiss nude mouse assessed as tumor volume inhibition at 3 mg/kg, iv every 4 days for 4 administration; assay type: functional; parameters: scale not given: the % may be the effect or the level left; in short: as §5
Mus musculus [15] = test: Toxicity in athymic Swiss nude mouse assessed as body weight loss at 3 mg/kg, iv every 4 days for 4 administration; assay type: organism-based; parameters: dose 3 mg/kg, route intravenous; conditions: in vivo, 96 h; in short: as §3
Mus musculus [16] = test: Toxicity in athymic Swiss nude mouse assessed as lethal toxicity at 3 mg/kg, iv every 4 days for 4 administration; assay type: organism-based; parameters: dose 3 mg/kg, route intravenous; conditions: in vivo, 96 h; in short: as §4

**Q.** With `NCCC(=O)NCc1ccc(-c2cn3c(n2)sc2ccccc23)cc1` as the molecule, how does the IC50 (IGROV-1 [1]; Homo sapiens, IGROV-1, 72 h) read?
**A.** The IC50 was 3 µM.

**Q.** `Cn1c2ccccc2n2cc(-c3ccc(C#N)cc3)nc12` was tested. Which IC50 (IGROV-1 [1]; Homo sapiens, IGROV-1, 72 h) did it give?
**A.** The IC50 was 7 µM.

**Q.** For `CC(C)NC(=O)CCNCc1ccc(-c2cn3c(n2)sc2ccccc23)cc1`, which IC50 (IGROV-1 [1]; Homo sapiens, IGROV-1, 72 h) is on record?
**A.** The IC50 was 5 µM.

**Q.** Which results are given for `Nc1ccc(-c2cn3c4c(sc3n2)CCCC4)cc1` [listing 1 of 3 here]?
**A.** IC50 (IGROV-1 [1]; igrov-1): 4 µM; Activity (IGROV-1 [2]): 4%

**Q.** How did the IC50 (IGROV-1 [1]; Homo sapiens, IGROV-1, 72 h) turn out when `COc1ccc(-c2ccc(-c3cn4c(n3)sc3ccccc34)cc2)cc1` was run?
**A.** Its IC50 is less than 1 µM.

**Q.** With `Nc1ccc(-c2cn3c(n2)sc2ccccc23)cc1` [listing 1 of 3 here] as the molecule, how does the IC50 (IGROV-1 [1]; igrov-1) read?
**A.** The IC50 was 1 µM.

**Q.** With `Cc1ccc(-c2cn3c(n2)sc2ccccc23)cc1` as the molecule, how does the IC50 (IGROV-1 [1]; Homo sapiens, IGROV-1, 72 h) read?
**A.** The IC50 was 0.3 µM.

**Q.** With `NCc1ccc(-c2cn3c4c(sc3n2)CCCC4)cc1` [listing 1 of 2 here] as the molecule, how does the IC50 (IGROV-1 [1]; igrov-1) read?
**A.** Its IC50 is 12 µM.

**Q.** What does the source list for `Nc1ccc(-c2cn3c(n2)sc2ccccc23)cc1` [listing 2 of 3 here]?
**A.** Activity (IGROV-1 [3]): Active; Activity (IGROV-1 [4]): Active; Activity (IGROV-1 [5]): Active; Activity (IGROV-1 [6]): Active

**Q.** Which IC50 (IGROV-1 [1]; igrov-1) does the source give for `Nc1ccc(-c2cn3c4c(sc3n2)CCCC4)cc1` [listing 2 of 3 here] here?
**A.** Its IC50 is 19 µM.

**Q.** Which IC50 (IGROV-1 [1]; Homo sapiens, IGROV-1, 72 h) does the source give for `Brc1ccc(-c2cn3c(n2)sc2ccccc23)cc1` here?
**A.** Its IC50 is 0.3 µM.

**Q.** Which IC50 (IGROV-1 [1]; Homo sapiens, IGROV-1, 72 h) does the source give for `O=Cc1ccc(-c2cn3c(n2)sc2ccccc23)cc1` here?
**A.** The IC50 was 6 µM.

**Q.** For `N#Cc1ccc(-c2cn3c4c(sc3n2)CCCC4)cc1`, which IC50 (IGROV-1 [1]; Homo sapiens, IGROV-1, 72 h) is on record?
**A.** The IC50 was 8 µM.

**Q.** Which IC50 (IGROV-1 [1]; Homo sapiens, IGROV-1, 72 h) does the source give for `Cc1ccc(-c2cn3c4c(sc3n2)CCCC4)cc1` here?
**A.** The IC50 was 23 µM.

**Q.** How did the Activity (IGROV-1 [3]) turn out when `NCc1ccc(-c2cn3c4c(sc3n2)CCCC4)cc1` [listing 2 of 2 here] was run?
**A.** Its Activity is “Active”.

**Q.** And the Activity (IGROV-1 [4])?
**A.** Its Activity is “Active”.

**Q.** What about the Activity (IGROV-1 [5]) of the same molecule?
**A.** The Activity was “Active”.

**Q.** What about the Activity (IGROV-1 [6]) of the same molecule?
**A.** The Activity was “Active”.

**Q.** For `O=[N+]([O-])c1ccc(-c2cn3c(n2)sc2ccccc23)cc1`, which IC50 (IGROV-1 [1]; Homo sapiens, IGROV-1, 72 h) is on record?
**A.** Its IC50 is 2 µM.

**Q.** How did the IC50 (IGROV-1 [1]; Homo sapiens, IGROV-1, 72 h) turn out when `CCn1c2ccccc2n2cc(-c3ccc(C#N)cc3)nc12` was run?
**A.** Its IC50 is 4.5 µM.

**Q.** `Nc1ccc(-c2cn3c(n2)sc2ccccc23)cc1` [listing 3 of 3 here] was tested. Which IC50 (IGROV-1 [1]; igrov-1) did it give?
**A.** The IC50 was 5 µM.

**Q.** Which IC50 (IGROV-1 [1]; Homo sapiens, IGROV-1, 72 h) does the source give for `CC(=O)NCc1ccc(-c2cn3c4c(sc3n2)CCCC4)cc1` here?
**A.** Its IC50 is 28 µM.

**Q.** What does the source list for `CC(=O)O[C@H]1C(=O)[C@@]2(C)[C@H]([C@H](OC(=O)c3ccccc3)[C@]3(O)C[C@H](OC(=O)[C@H](O)[C@@H](NC(=O)c4ccccc4)c4ccccc4)C(C)=C1C3(C)C)[C@]1(OC(C)=O)CO[C@@H]1C[C@@H]2O` [PACLITAXEL]?
**A.** Activity (U2OS): inactive; Activity (IGROV-1 [7]): 13%

**Q.** `Cl.NCc1ccc(-c2cn3c4c(sc3n2)CCCC4)cc1` was tested. Which Activity (Mus musculus [8]) did it give?
**A.** The Activity was 6%.

**Q.** What about the Activity (Mus musculus [9]) of the same molecule?
**A.** The Activity was “Non-toxic”.

**Q.** What about the IC50 (IGROV-1 [1]; igrov-1) of the same molecule?
**A.** The IC50 was 31 µM.

**Q.** What about the Activity (IGROV-1 [10]) of the same molecule?
**A.** Its Activity is 21%.

**Q.** And the Activity (Mus musculus [11])?
**A.** Its Activity is “Non-toxic”.

**Q.** And the Activity (IGROV-1 [12])?
**A.** The Activity was 27%.

**Q.** And the Activity (Mus musculus [13])?
**A.** Its Activity is 4%.

**Q.** How did the Activity (Mus musculus [8]) turn out when `Cl.NCc1ccc(-c2cn3c(n2)sc2ccccc23)cc1` was run?
**A.** The Activity was 5%.

**Q.** And the Activity (IGROV-1 [14])?
**A.** The Activity was 15%.

**Q.** What about the IC50 (IGROV-1 [1]; igrov-1) of the same molecule?
**A.** Its IC50 is 0.3 µM.

**Q.** What about the Activity (Mus musculus [15]) of the same molecule?
**A.** The Activity was 3%.

**Q.** What about the Activity (IGROV-1 [10]) of the same molecule?
**A.** The Activity was 46%.

**Q.** What about the Activity (Mus musculus [11]) of the same molecule?
**A.** Its Activity is “Non-toxic”.

**Q.** And the Activity (Mus musculus [16])?
**A.** Its Activity is “Non-toxic”.

**Q.** Which Activity (IGROV-1 [3]) does the source give for `NCc1ccc(-c2cn3c(n2)sc2ccccc23)cc1` [listing 1 of 2 here] here?
**A.** Its Activity is “Active”.

**Q.** And the Activity (IGROV-1 [4])?
**A.** The Activity was “Active”.

**Q.** What about the Activity (IGROV-1 [5]) of the same molecule?
**A.** Its Activity is “Active”.

**Q.** What about the Activity (IGROV-1 [6]) of the same molecule?
**A.** The Activity was “Active”.

**Q.** Which IC50 (IGROV-1 [1]; Homo sapiens, IGROV-1, 72 h) does the source give for `OCc1ccc(-c2cn3c(n2)sc2ccccc23)cc1` here?
**A.** Its IC50 is 7 µM.

**Q.** How did the IC50 (IGROV-1 [1]; igrov-1) turn out when `NCc1ccc(-c2cn3c(n2)sc2ccccc23)cc1` [listing 2 of 2 here] was run?
**A.** The IC50 was 0.03 µM.

**Q.** How did the IC50 (IGROV-1 [1]; Homo sapiens, IGROV-1, 72 h) turn out when `N#Cc1ccc(-c2cn3c(n2)sc2ccccc23)cc1` was run?
**A.** The IC50 was 0.03 µM.

**Q.** For `CC(=O)NCc1ccc(-c2cn3c(n2)sc2ccccc23)cc1`, which IC50 (IGROV-1 [1]; Homo sapiens, IGROV-1, 72 h) is on record?
**A.** Its IC50 is 12 µM.

**Q.** Which results are given for `Nc1ccc(-c2cn3c4c(sc3n2)CCCC4)cc1` [listing 3 of 3 here]?
**A.** Activity (IGROV-1 [3]): Active; Activity (IGROV-1 [4]): Active; Activity (IGROV-1 [5]): Active; Activity (IGROV-1 [6]): Active
